Legend:
Rattus norvegicus [1] = assay: In vivo Triglyceride lowering activity at dose as 0.025% of the diet.; assay type: functional
Procedure, shortened: (§1)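 Male CFE or CD-1 Sprague-Dawley rats, 140-150 g; 8 per control group, 4 per test group. Compound mixed into ground chow (w/w) via MeOH-CHCl3 (1:3) solution, solvent evaporated; controls got solvent-treated chow. Fed ad libitum 5 days, food intake monitored, killed fed and bled. Serum sterols and triglycerides by adapted autoanalyzer methods; mean percent of control, Student's t test.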

Rattus norvegicus [2] = assay: In vivo triglyceride lowering activity dosed at 0.10 % of the diet; assay type: functional; procedure, shortened: as §1
Rattus norvegicus [3] = assay: In vivo triglyceride lowering activity dosed at 0.05 % of the diet; assay type: functional; procedure, shortened: as §1
Rattus norvegicus [4] = assay: In vivo sterol lowering activity dosed at 0.10 % of the diet; assay type: functional; procedure, shortened: as §1
Rattus norvegicus [5] = assay: In vivo Sterol lowering activity at dose as 0.05 % of the diet; assay type: functional; procedure, shortened: as §1
[6] = target: T1, Sterol O-acyltransferase 1 (Rattus norvegicus) (UniProt O70536); assay: In vitro inhibitory activity against acyl coenzyme A:cholesterol acyltransferase (ACAT); parameters: concentration or dose not given beside the values; conditions: concentration not given here
T1 sequence (whole entry): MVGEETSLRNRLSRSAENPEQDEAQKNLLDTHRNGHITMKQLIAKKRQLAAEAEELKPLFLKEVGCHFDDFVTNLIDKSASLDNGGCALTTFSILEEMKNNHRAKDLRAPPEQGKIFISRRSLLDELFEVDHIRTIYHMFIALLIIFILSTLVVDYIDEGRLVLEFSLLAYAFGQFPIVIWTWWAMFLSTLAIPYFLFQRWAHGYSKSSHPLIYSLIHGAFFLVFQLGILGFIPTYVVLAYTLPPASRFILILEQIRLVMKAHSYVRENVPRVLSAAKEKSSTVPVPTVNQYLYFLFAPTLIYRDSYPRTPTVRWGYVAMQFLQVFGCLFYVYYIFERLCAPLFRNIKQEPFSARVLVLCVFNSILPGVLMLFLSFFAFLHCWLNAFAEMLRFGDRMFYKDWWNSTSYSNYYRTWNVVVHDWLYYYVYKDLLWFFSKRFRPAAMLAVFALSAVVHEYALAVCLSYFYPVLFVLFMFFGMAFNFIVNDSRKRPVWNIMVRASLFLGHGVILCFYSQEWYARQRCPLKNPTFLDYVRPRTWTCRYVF
Procedure, shortened: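 ACAT enzyme from rat adrenal homogenate in 0.2 M KH2PO4 buffer pH 7.4, 1000g 15 min 5 °C supernatant (microsomal fraction). Supernatant + BSA (50 mg/mL) + compound at final 5.2 μg/mL + buffer preincubated 10 min 37 °C; [14C]oleoyl-CoA (0.4 μCi) added, 30 min 37 °C. Lipids extracted, TLC; cholesteryl ester zone counted. Mean % inhibition vs no-compound control; Student's t test.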

Rattus norvegicus [7] = assay: In vivo Sterol lowering activity at dose as 0.025 % of the diet; assay type: functional; procedure, shortened: as §1
Rattus norvegicus [8] = assay: In vivo Triglyceride lowering activity at dose as 0.017 % of the diet; assay type: functional; procedure, shortened: as §1
Rattus norvegicus [9] = assay: In vivo Sterol lowering activity at dose as 0.017 % of the diet; assay type: functional; procedure, shortened: as §1
Rattus norvegicus [10] = assay: In vivo Sterol lowering activity at dose as 0.025 % of the diet.; assay type: functional; procedure, shortened: as §1
Rattus norvegicus [11] = assay: In vivo Sterol lowering activity at dose as 0.10 % of the diet.; assay type: functional; procedure, shortened: as §1
Rattus norvegicus [12] = assay: In vivo triglyceride lowering activity, dosed at 0.10 % of the diet.; assay type: functional; procedure, shortened: as §1
Rattus norvegicus [13] = assay: In vivo Triglyceride lowering activity at dose as 0.05 % of the diet.; assay type: functional; procedure, shortened: as §1
Rattus norvegicus [14] = assay: In vivo Triglyceride lowering activity at dose as 0.025% of the diet; assay type: functional; procedure, shortened: as §1
Rattus norvegicus [15] = assay: In vivo Sterol lowering activity at dose as 0.05 % of the diet.; assay type: functional; procedure, shortened: as §1
Rattus norvegicus [16] = assay: In vivo Triglyceride lowering activity at dose as 0.017 % of the diet.; assay type: functional; procedure, shortened: as §1
Rattus norvegicus [17] = assay: In vivo Triglyceride lowering activity at dose as 0.025 % of the diet.; assay type: functional; procedure, shortened: as §1
Rattus norvegicus [18] = assay: In vivo Sterol lowering activity at dose as 0.03 % of the diet.; assay type: functional; procedure, shortened: as §1
Rattus norvegicus [19] = assay: In vivo Sterol lowering activity at dose as 0.01 % of the diet..; assay type: functional; procedure, shortened: as §1
Rattus norvegicus [20] = assay: In vivo triglyceride lowering activity, dosed at 0.01 % of the diet.; assay type: functional; procedure, shortened: as §1
Rattus norvegicus [21] = assay: In vivo triglyceride lowering activity, dosed at 0.03 % of the diet; assay type: functional; procedure, shortened: as §1

Row | inhibition [6] | Structure (SMILES) | Diet (Rattus norvegicus [1]) | serum triglycerides, percent of control (Rattus norvegicus [2]) | Diet (Rattus norvegicus [3]) | serum sterol, percent of control (Rattus norvegicus [4]) | Diet (Rattus norvegicus [5]) | Serum triglycerides, % of control (Rattus norvegicus [8]) | Diet (Rattus norvegicus [9]) | Diet (Rattus norvegicus [10]) | serum sterol, percent of control (Rattus norvegicus [11]) | Diet (Rattus norvegicus [12]) | Diet (Rattus norvegicus [13]) | further results
1 | 41% | CCOC(=O)c1ccc(NCCCCCCc2ccccc2)cc1 | 59% | 43% | 45% | 82% | 84% |  |  |  |  |  |  | Diet (Rattus norvegicus [7]): 89%
2 | < 36% | CCCCCCCCCCCCCOc1ccc(CNc2ccc(C(=O)O)cc2)cc1 |  | <56% | <65% | 81% | 100% | <62% | 100% |  |  |  |  | 
3 | 26% | O=C(O)c1ccc(NCCCCCc2ccccc2)cc1 | 96% |  |  |  | 84% |  |  | 95% | 108% | 89% | 78% | 
4 |  | CCCCCCCOc1ccc(CNc2ccc(C(=O)OCC)cc2)cc1 |  | <80% | <76% | 90% | <86% | 88% | 100% |  |  |  |  | 
5 | 17% | O=C(O)c1ccc(NCCCCCCc2ccccc2)cc1 |  | 40% | 46% |  | 85% |  |  |  | 86% |  |  | Diet (Rattus norvegicus [7]): 83%; Diet (Rattus norvegicus [14]): 52%
6 | 49% | CCOC(=O)c1ccc(NCCc2cccs2)cc1 |  |  |  | 86% |  |  | 86% |  |  | 69% | 94% | Diet (Rattus norvegicus [15]): 90%; Diet (Rattus norvegicus [16]): 81%
7 | 69% | CCOC(=O)c1ccc(NCCCCCc2ccccc2)cc1 | 84% | 62% | 66% |  | 85% |  |  | 92% | 90% |  |  | 
8 | 0% | COc1ccccc1CCCNc1ccc(C(=O)O)cc1 |  |  |  |  |  |  |  | 102% | 110% | 72% | 87% | Diet (Rattus norvegicus [15]): 100%; Diet (Rattus norvegicus [17]): 100%
9 | < 24% | CCCCCCCOc1ccc(CNc2ccc(C(=O)O)cc2)cc1 |  | <72% | <70% | <84% | <84% | 95% | 100% |  |  |  |  | 
10 | 19% | CCOC(=O)c1ccc(NCc2ccc(-c3ccccc3)cc2)cc1 |  | 52% |  |  | 94% |  |  | 102% | 94% |  | 76% | Diet (Rattus norvegicus [17]): 74%
11 | 56% | CCOC(=O)c1ccc(NCCCCc2cccs2)cc1 | 89% |  |  |  |  |  |  | 94% | 90% | 99% | 96% | Diet (Rattus norvegicus [15]): 97%
12 | 28% | CCOC(=O)c1ccc(NCCCc2ccc(N)cc2)cc1 |  | 79% |  |  |  |  |  |  | 100% |  |  | serum sterol level, percent of control (Rattus norvegicus [18]): 97%; Diet (Rattus norvegicus [19]): 93%; Diet (Rattus norvegicus [20]): 113%; serum triglycerides, percent of control (Rattus norvegicus [21]): 70%
13 | < 51% | CCCCCCCCCCc1ccc(CNc2ccc(C(=O)O)cc2)cc1 |  | 114% | 113% | <78% | <88% | 100% | 99% |  |  |  |  | 
